Results taken from ChEMBL document CHEMBL4130534, “Genomics-Driven Discovery of Chlorinated Cyclic Hexapeptides Ulleungmycins A and B from a Streptomyces Species” (2017).
Converted amounts (≈) assume the structure as drawn. Square brackets hold non-standard residues; d marks the D form. Peptide text beside a SMILES is read from it. Trp(5-Cl) = N[C@@H](Cc1c[nH]c2ccc(Cl)cc12)C(=O)O; dAsn(3R-OH) = NC(=O)[C@H](O)[C@@H](N)C(=O)O; aIle = CC[C@@H](C)[C@H](N)C(=O)O; Orn = NCCC[C@H](N)C(=O)O

Tests used:
Type in all cases: functional
Staphylococcus aureus [1] = experiment: Antibacterial activity against methicillin-resistant Staphylococcus aureus CCARM 3167 after 24 hrs by broth microdilution method; settings: CCARM 3167, 24 h
In short: (§1)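 Broth microdilution in Mueller−Hinton broth. Strains grown to mid-log phase in the same medium and diluted 1000-fold, then inoculated at 10^5 cells/mL. Compounds dissolved in DMSO (final ≤0.05%) and tested as serial 2-fold dilutions; 0.05% DMSO as vehicle control. Incubated 24 h at 37 °C with growth read as absorbance at 650 nm. MIC taken as the lowest concentration completely inhibiting growth, in triplicate.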

Staphylococcus aureus [2] = experiment: Antibacterial activity against quinolone-resistant Staphylococcus aureus CCARM 3505 after 24 hrs by broth microdilution method; settings: CCARM 3505, 24 h; in short: as §1
Bacillus subtilis = experiment: Antibacterial activity against Bacillus subtilis KCTC 1021 after 24 hrs by broth microdilution method; settings: KCTC 1021, 24 h
In short: (§2)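 Broth microdilution in Mueller–Hinton broth. Strains grown to mid-log phase and diluted 1000-fold in the same medium. Cells at 10^5/mL, 0.2 mL/well. Test samples prepared in DMSO (final ≤0.05%), with 0.05% DMSO as vehicle control. Serial 2-fold dilutions, 24 h at 37 °C. Growth read as absorbance at 650 nm. MIC is the lowest concentration giving complete growth inhibition, done in triplicate.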

Enterococcus faecalis = experiment: Antibacterial activity against Enterococcus faecalis KCTC 5191 after 24 hrs by broth microdilution method; settings: KCTC 5191, 24 h; in short: as §2
Escherichia coli = experiment: Antibacterial activity against Escherichia coli CCARM 1356 after 24 hrs by broth microdilution method; settings: CCARM 1356, 24 h; in short: as §2
Staphylococcus aureus [3] = experiment: Antibacterial activity against Staphylococcus aureus RN4220 after 24 hrs by broth microdilution method; settings: RN4220, 24 h; in short: as §1
Streptococcus pneumoniae = experiment: Antibacterial activity against Streptococcus pneumoniae KCTC 5412 after 24 hrs by broth microdilution method; settings: KCTC 5412, 24 h
In short: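 Broth microdilution with cells grown in Todd–Hewitt medium instead of Mueller–Hinton broth. Cells at 10^5/mL, 0.2 mL/well. Test samples prepared in DMSO (final ≤0.05%), with 0.05% DMSO as vehicle control. Serial 2-fold dilutions, 24 h at 37 °C. Growth read as absorbance at 650 nm. MIC is the lowest concentration giving complete growth inhibition, done in triplicate.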

Pseudomonas aeruginosa = experiment: Antibacterial activity against Pseudomonas aeruginosa KCTC 2004 after 24 hrs by broth microdilution method; settings: KCTC 2004, 24 h; in short: as §2

SMILES	MIC (Staphylococcus aureus [1]) [µg/mL]	MIC (Staphylococcus aureus [2]) [µg/mL]	MIC (Bacillus subtilis) [µg/mL]	MIC (Enterococcus faecalis) [µg/mL]	MIC (Escherichia coli) [µg/mL]	MIC (Staphylococcus aureus [3]) [µg/mL]	MIC (Streptococcus pneumoniae) [µg/mL]	MIC (Pseudomonas aeruginosa) [µg/mL]
O=C(O)c1cn(C2CC2)c2cc(N3CCNCC3)c(F)cc2c1=O [CIPROFLOXACIN]	4 (≈ 12.1 µM)	32 (≈ 96.6 µM)	0.015 (≈ 0.0453 µM)	1 (≈ 3.02 µM)	64 (≈ 193 µM)			
CC[C@@H](C)[C@@H]1NC(=O)[C@@H](CC(C)C)NC(=O)[C@@H](C(C)C)NC(=O)[C@H](Cc2c[nH]c3ccc(Cl)cc23)NC(=O)[C@@H]([C@@H](O)C(N)=O)NC(=O)[C@H](CCCN)NC1=O (cyclo([Orn][dAsn(3R-OH)][Trp(5-Cl)][dV][dL][aIle]))	32 (≈ 40.5 µM)	16 (≈ 20.2 µM)	8 (≈ 10.1 µM)	8 (≈ 10.1 µM)	64 (≈ 81 µM)	16 (≈ 20.2 µM)	8 (≈ 10.1 µM)	128 (≈ 162 µM)
CC[C@@H](C)[C@@H]1NC(=O)[C@@H](CCC(C)C)NC(=O)[C@@H](C(C)C)NC(=O)[C@H](Cc2c[nH]c3ccc(Cl)cc23)NC(=O)[C@@H]([C@@H](O)C(N)=O)NC(=O)[C@H](CCCN)NC1=O	16 (≈ 19.9 µM)	8 (≈ 9.95 µM)	8 (≈ 9.95 µM)	8 (≈ 9.95 µM)	128 (≈ 159 µM)	16 (≈ 19.9 µM)	16 (≈ 19.9 µM)	128 (≈ 159 µM)
